From ChEMBL document CHEMBL1129626, “Cyclic HIV protease inhibitors: synthesis, conformational analysis, P2/P2' structure-activity relationship, and molecular recognition of cyclic ureas” (J Med Chem, 1996)

Experiments:
[1] = biological target: Human immunodeficiency virus type 1 protease (Human immunodeficiency virus 1, UniProt Q72874); assay: Inhibitory activity against HIV-1 protease
Outline: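 HIV-1 protease Ki from cleavage of a fluorescent peptide substrate, products resolved by HPLC. Inhibitor was tested at four concentrations spanning 0.1–10 000 nM, the range chosen per inhibitor.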

[2] = system: Human immunodeficiency virus 1; assay: Inhibition of viral infection in HIV-1 (RF)-infected MT-2 cells with an oligonucleotide-based sandwich hybridization assay.; format: functional, MT2
Outline: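 Uninfected MT-2 cells were preincubated for 30 min with serial dilutions of compound, then infected with HIV-1 RF and cultured for 3 days at 37 °C, 5% CO2. Lysates were assayed for viral RNA by microtiter oligonucleotide sandwich hybridization.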

[3] = Bioavailability as maximal plasma concentration in rats; format: ADME, organism-based; details: rat
Outline: (§1)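 Rats (n = 4/group) were given an oral dose of 10 mg/kg in a propylene glycol / poly(ethylene glycol) 400 / water formulation. Cmax is the observed peak plasma concentration after the oral dose. F% is AUC(po)/AUC, with AUC taken from time zero to infinity and normalized for dose.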

[4] = Bioavailability in rat; format: ADME, organism-based; details: in vivo; outline: as §1
[5] = Human immunodeficiency virus 1, MT2

Row | Compound | Ki [1] [nM] | IC90 [2, 5] [nM] | Cmax [3] [nM] | IC90 [2] [nM] | bioavailability [4] [%]
1 | O=C1N(Cc2ccc(F)cc2)[C@H](Cc2ccccc2)[C@H](O)[C@@H](O)[C@@H](Cc2ccccc2)N1Cc1ccc2ccccc2c1 | 3.6 | 1100 |  |  | 
2 | CCCN1C(=O)N(CCC)[C@H](Cc2ccccc2)[C@H](O)[C@@H](O)[C@H]1Cc1ccccc1 | 8 | 54000 |  |  | 
3 | CN1C(=O)N(C)[C@H](Cc2ccccc2)[C@H](O)[C@@H](O)[C@H]1Cc1ccccc1 | 5700 | > 141000 |  |  | 
4 | O=C1N(Cc2cccc(Br)c2)[C@H](Cc2ccccc2)[C@H](O)[C@@H](O)[C@@H](Cc2ccccc2)N1Cc1cccc(Br)c1 | 1.4 | 1200 |  |  | 
5 | O=C1N(Cc2cccc(I)c2)[C@H](Cc2ccccc2)[C@H](O)[C@@H](O)[C@@H](Cc2ccccc2)N1Cc1cccc(I)c1 | 0.42 | 3000 |  |  | 
6 | O=C1N(Cc2cccc(C(F)(F)F)c2)[C@H](Cc2ccccc2)[C@H](O)[C@@H](O)[C@@H](Cc2ccccc2)N1Cc1cccc(C(F)(F)F)c1 |  | 7800 |  |  | 
7 | CCOCCN1C(=O)N(CCOCC)[C@H](Cc2ccccc2)[C@H](O)[C@@H](O)[C@H]1Cc1ccccc1 | 1100 | > 106000 |  |  | 
8 | COc1ccccc1CN1C(=O)N(Cc2ccccc2OC)[C@H](Cc2ccccc2)[C@H](O)[C@@H](O)[C@H]1Cc1ccccc1 | 1870 | 22900 |  |  | 
9 | O=C1N(CCN2CCOCC2)[C@H](Cc2ccccc2)[C@H](O)[C@@H](O)[C@@H](Cc2ccccc2)N1CCN1CCOCC1 |  | > 91000 |  |  | 
10 | O=C1N(Cc2ccccc2)[C@H](Cc2ccccc2)[C@H](O)[C@@H](O)[C@@H](Cc2ccccc2)N1Cc1ccccc1 | 3 | 830 | 1300 |  | 
11 | C=CCN1C(=O)N(Cc2ccc3ccccc3c2)[C@H](Cc2ccccc2)[C@H](O)[C@@H](O)[C@H]1Cc1ccccc1 | 1.4 | 990 |  |  | 
12 | O=C1N(Cc2cccc(F)c2)[C@H](Cc2ccccc2)[C@H](O)[C@@H](O)[C@@H](Cc2ccccc2)N1Cc1cccc(F)c1 | 3 | 710 |  |  | 
13 | C=COCCN1C(=O)N(CCOC=C)[C@H](Cc2ccccc2)[C@H](O)[C@@H](O)[C@H]1Cc1ccccc1 | 60 | > 107000 |  |  | 
14 | O=C1N(Cc2ccc(Br)cc2)[C@H](Cc2ccccc2)[C@H](O)[C@@H](O)[C@@H](Cc2ccccc2)N1Cc1ccc(Br)cc1 | 27 | 8100 |  |  | 
15 | CCCCCCCN1C(=O)N(CCCCCCC)[C@H](Cc2ccccc2)[C@H](O)[C@@H](O)[C@H]1Cc1ccccc1 | 260 | > 96000 |  |  | 
16 | O=C1N(Cc2ccncc2)[C@H](Cc2ccccc2)[C@H](O)[C@@H](O)[C@@H](Cc2ccccc2)N1Cc1ccncc1 | 90 | 98000 |  |  | 
17 | COc1ccc(CN2C(=O)N(Cc3ccc(OC)cc3)[C@H](Cc3ccccc3)[C@H](O)[C@@H](O)[C@H]2Cc2ccccc2)cc1 | 157 | 7600 |  |  | 
18 | CCCCN1C(=O)N(Cc2ccc3ccccc3c2)[C@H](Cc2ccccc2)[C@H](O)[C@@H](O)[C@H]1Cc1ccccc1 | 0.6 | 750 |  |  | 
19 | Nc1cccc(CN2C(=O)N(Cc3ccc4ccccc4c3)[C@H](Cc3ccccc3)[C@H](O)[C@@H](O)[C@H]2Cc2ccccc2)c1 | 1 | 84 |  |  | 

Row | Compound | Ki [1] [nM] | IC90 [2, 5] [nM] | Cmax [3] [nM] | IC90 [2] [nM] | bioavailability [4] [%]
20 | CC(C)CCCCCN1C(=O)N(CCCCCC(C)C)[C@H](Cc2ccccc2)[C@H](O)[C@@H](O)[C@H]1Cc1ccccc1 | 110 | > 18000 |  |  | 
21 | O=C1N(Cc2ccc(CO)cc2)[C@H](Cc2ccccc2)[C@H](O)[C@@H](O)[C@@H](Cc2ccccc2)N1Cc1ccc(CO)cc1 | 1650 |  |  | 51000 | 
22 | CC(C)=CCN1C(=O)N(CC=C(C)C)[C@H](Cc2ccccc2)[C@H](O)[C@@H](O)[C@H]1Cc1ccccc1 |  | 870 | < 400 |  | 
23 | CCCCCN1C(=O)N(CCCCC)[C@H](Cc2ccccc2)[C@H](O)[C@@H](O)[C@H]1Cc1ccccc1 | 1.6 | 1500 |  |  | 
24 | O=C1N(Cc2cccc(Cl)c2)[C@H](Cc2ccccc2)[C@H](O)[C@@H](O)[C@@H](Cc2ccccc2)N1Cc1cccc(Cl)c1 | 0.89 | 1300 | 300 |  | 
25 | O=C1N(Cc2cccc(CO)c2)[C@H](Cc2ccccc2)[C@H](O)[C@@H](O)[C@@H](Cc2ccccc2)N1Cc1cccc(CO)c1 | 0.14 | 38 | 830 |  | 18
26 | COc1cccc(CN2C(=O)N(Cc3cccc(OC)c3)[C@H](Cc3ccccc3)[C@H](O)[C@@H](O)[C@H]2Cc2ccccc2)c1 | 1.6 | 1300 |  |  | 
27 | O=C1N(Cc2ccccc2)[C@H](Cc2ccccc2)[C@H](O)[C@@H](O)[C@@H](Cc2ccccc2)N1Cc1ccc2ccccc2c1 | 2.3 | 7500 |  |  | 
28 | O=C1N(Cc2ccccn2)[C@H](Cc2ccccc2)[C@H](O)[C@@H](O)[C@@H](Cc2ccccc2)N1Cc1ccccn1 | 145 | 49000 |  |  | 
29 | C#CCN1C(=O)N(CC#C)[C@H](Cc2ccccc2)[C@H](O)[C@@H](O)[C@H]1Cc1ccccc1 | 22 | 42000 |  |  | 
30 | O=C1N(Cc2ccncc2)[C@H](Cc2ccccc2)[C@H](O)[C@@H](O)[C@@H](Cc2ccccc2)N1Cc1ccc2ccccc2c1 | 6.9 | 2700 |  |  | 
31 | O=C1N(Cc2ccc3ccccc3c2)[C@H](Cc2ccccc2)[C@H](O)[C@@H](O)[C@@H](Cc2ccccc2)N1CC1CC1 | 1.5 | 1300 |  |  | 
32 | CCCCN1C(=O)N(CCCC)[C@H](Cc2ccccc2)[C@H](O)[C@@H](O)[C@H]1Cc1ccccc1 | 1.4 | 680 |  |  | 
33 | COCCN1C(=O)N(CCOC)[C@H](Cc2ccccc2)[C@H](O)[C@@H](O)[C@H]1Cc1ccccc1 | 800 | > 114000 |  |  | 
34 | O=C1N(Cc2ccccc2Cl)[C@H](Cc2ccccc2)[C@H](O)[C@@H](O)[C@@H](Cc2ccccc2)N1Cc1ccccc1Cl | 240 | 11300 |  |  | 
35 | CCC(C)CCN1C(=O)N(CCC(C)CC)[C@H](Cc2ccccc2)[C@H](O)[C@@H](O)[C@H]1Cc1ccccc1 (stereo partly specified) | 36 |  |  |  | 
36 | O=C1N(CC2CCC2)[C@H](Cc2ccccc2)[C@H](O)[C@@H](O)[C@@H](Cc2ccccc2)N1CC1CCC1 | 1.3 | 1000 |  |  | 
37 | O=C1N(Cc2ccc(F)cc2)[C@H](Cc2ccccc2)[C@H](O)[C@@H](O)[C@@H](Cc2ccccc2)N1Cc1ccc(F)cc1 | 1.4 | 600 | 1600 |  | 
38 | C=C(C)CN1C(=O)N(CC(=C)C)[C@H](Cc2ccccc2)[C@H](O)[C@@H](O)[C@H]1Cc1ccccc1 | 7.3 | 7600 |  |  | 

Row | Compound | Ki [1] [nM] | IC90 [2, 5] [nM] | Cmax [3] [nM] | IC90 [2] [nM] | bioavailability [4] [%]
39 | CC(C)CCCN1C(=O)N(CCCC(C)C)[C@H](Cc2ccccc2)[C@H](O)[C@@H](O)[C@H]1Cc1ccccc1 | 7 | 8100 |  |  | 
40 | O=C1N(Cc2cccnc2)[C@H](Cc2ccccc2)[C@H](O)[C@@H](O)[C@@H](Cc2ccccc2)N1Cc1cccnc1 | 9.7 | 8800 |  |  | 
41 | O=C1N(Cc2ccc(C(F)(F)F)cc2)[C@H](Cc2ccccc2)[C@H](O)[C@@H](O)[C@@H](Cc2ccccc2)N1Cc1ccc(C(F)(F)F)cc1 |  | 7200 |  |  | 
42 | CCN1C(=O)N(CC)[C@H](Cc2ccccc2)[C@H](O)[C@@H](O)[C@H]1Cc1ccccc1 | 100 | > 132000 |  |  | 
43 | Cc1cccc(CN2C(=O)N(Cc3cccc(C)c3)[C@H](Cc3ccccc3)[C@H](O)[C@@H](O)[C@H]2Cc2ccccc2)c1 | 7 | 2400 |  |  | 
44 | CC(C)CN1C(=O)N(CC(C)C)[C@H](Cc2ccccc2)[C@H](O)[C@@H](O)[C@H]1Cc1ccccc1 | 49 | > 100000 |  |  | 
45 | Cc1ccc(CN2C(=O)N(Cc3ccc(C)cc3)[C@H](Cc3ccccc3)[C@H](O)[C@@H](O)[C@H]2Cc2ccccc2)cc1 | 5.7 | 4300 |  |  | 
46 | O=C1N(Cc2ccccc2F)[C@H](Cc2ccccc2)[C@H](O)[C@@H](O)[C@@H](Cc2ccccc2)N1Cc1ccccc1F | 34 | 5500 |  |  | 
47 | O=C1N(CC2CCCCC2)[C@H](Cc2ccccc2)[C@H](O)[C@@H](O)[C@@H](Cc2ccccc2)N1CC1CCCCC1 | 37 | > 96000 |  |  | 
48 | COCCOCCN1C(=O)N(CCOCCOC)[C@H](Cc2ccccc2)[C@H](O)[C@@H](O)[C@H]1Cc1ccccc1 | 7700 | > 94000 |  |  | 
49 | O=C1N(Cc2cccc([N+](=O)[O-])c2)[C@H](Cc2ccccc2)[C@H](O)[C@@H](O)[C@@H](Cc2ccccc2)N1Cc1cccc([N+](=O)[O-])c1 | 2.8 | 970 |  |  | 
50 | CCCCCCN1C(=O)N(CCCCCC)[C@H](Cc2ccccc2)[C@H](O)[C@@H](O)[C@H]1Cc1ccccc1 | 4.6 | > 102000 |  |  | 
51 | CCCN1C(=O)N(Cc2ccc3ccccc3c2)[C@H](Cc2ccccc2)[C@H](O)[C@@H](O)[C@H]1Cc1ccccc1 | 1.1 | 3300 |  |  | 
52 | O=C1N(Cc2cccnc2)[C@H](Cc2ccccc2)[C@H](O)[C@@H](O)[C@@H](Cc2ccccc2)N1Cc1ccc2ccccc2c1 | 5.2 | 720 |  |  | 
53 | CC(C)CCCCN1C(=O)N(CCCCC(C)C)[C@H](Cc2ccccc2)[C@H](O)[C@@H](O)[C@H]1Cc1ccccc1 | 30 | > 95000 |  |  | 
54 | CC(C)CCN1C(=O)N(CCC(C)C)[C@H](Cc2ccccc2)[C@H](O)[C@@H](O)[C@H]1Cc1ccccc1 | 12 | 3200 |  |  | 
55 | O=C1N(CC2CCCC2)[C@H](Cc2ccccc2)[C@H](O)[C@@H](O)[C@@H](Cc2ccccc2)N1CC1CCCC1 | 4.3 | 1700 | 200 |  | 
56 | O=C1N(Cc2ccc(Cl)cc2)[C@H](Cc2ccccc2)[C@H](O)[C@@H](O)[C@@H](Cc2ccccc2)N1Cc1ccc(Cl)cc1 | 5.2 | 4500 |  |  | 
57 | O=C1N(Cc2ccc(CO)cc2)[C@H](Cc2ccccc2)[C@H](O)[C@@H](O)[C@@H](Cc2ccccc2)N1Cc1ccc2ccccc2c1 | 0.93 | 210 |  |  | 
